Test results: ChEMBL document CHEMBL1130054, “Non-peptide glycoprotein IIb/IIIa inhibitors. 17. Design and synthesis of orally active, long-acting non-peptide fibrinogen receptor antagonists” (J Med Chem, 1997)

Tests used:
[1] = target: T1, Integrin alpha-IIb/beta-3 (Homo sapiens, UniProt P05106+P08514); assay: Displacement of L-736,622 from purified resting Fibrinogen Receptor; type: protein-complex assay
In short: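 Human platelet GPIIb/IIIa, unactivated form from Sephacryl S-300HR (typically 600 nM), in Triton X-100 buffer pH 7.4 with Ca²⁺/Mg²⁺. Used 1 μM fluorescent ligand L-736,622 at room temperature, read by fluorescence displacement. KD was calculated using 3.7 nM as the probe KD.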

[2] = target: T1, Integrin alpha-IIb/beta-3; assay: Displacement of [125I]L-692884 from purified Fibrinogen Receptor activated by coating onto yttrium silicate; type: protein-complex assay
In short: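 Purified human GPIIb/IIIa activated by coating on yttrium silicate SPA beads (~0.3 nM) with ~0.3 nM [125I]L-692,884 in 20 mM HEPES, 0.15 M NaCl, pH 7.5, at room temperature. Competitor was tested over a wide concentration range. After equilibration, bound CPM was fitted by nonlinear least squares with a Hill slope to give ED50.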

Homo sapiens [3] = organism: Homo sapiens; assay: Inhibition of aggregation of human gel-filtered platelets was measured by light transmittance method.; type: functional
In short: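 Human gel-filtered platelets, 2 × 10⁸/mL, with 0.1 mg/mL human fibrinogen and 1 mM CaCl₂ at 37 °C. Aggregation was started with 10 μM ADP added last and followed by light transmittance. IC50 is the concentration halving the aggregation rate vs the uninhibited control, from at least two determinations.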

Homo sapiens [4] = assay: Inhibition of ADP induced platelet aggregation 75 minutes after administration of 10 ug/kg by gastric lavage; type: functional; conditions: 1.25 h
In short: (§1)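 Conscious mongrel dogs dosed by gastric lavage with aqueous solution (5 mL, sterile water vehicle); citrated blood at baseline and 20–480 min. PRP (2 × 10⁸ platelets/mL, 37 °C, stirred) aggregated with 10 μM ADP + 1 μM epinephrine; light transmittance; percent inhibition vs pretreatment response. n = 4 or 8.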

Canis familiaris [5] = assay: Ex vivo inhibition of platelet aggregation at 24 hr after the oral administration of 100 mg/kg in dogs; type: functional; conditions: Canis lupus familiaris
In short: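 Conscious dogs (n = 4) dosed orally with crystalline compound in gelatin capsules at 100 µg/kg. Ex vivo aggregation was read 24 h later in citrated PRP (2 × 10⁸ platelets/mL, 37 °C, light transmittance). It was expressed as percent inhibition vs the pretreatment baseline.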

[6] = target: T1, Integrin alpha-IIb/beta-3; assay: Inhibition of human umbilical vein endothelial cells (HUVEC) attachment to fibrinogen (FG); type: functional, cell-based
Integrin alpha-5/beta-1 = Integrin alpha-5/beta-1 (Homo sapiens, UniProt P05556+P08648); assay: Inhibition of human umbilical vein endothelial cells (HUVEC) attachment to fibronectin; type: functional, cell-based
Sequence of Integrin alpha-5/beta-1 (P05556 21-798 limits assumed): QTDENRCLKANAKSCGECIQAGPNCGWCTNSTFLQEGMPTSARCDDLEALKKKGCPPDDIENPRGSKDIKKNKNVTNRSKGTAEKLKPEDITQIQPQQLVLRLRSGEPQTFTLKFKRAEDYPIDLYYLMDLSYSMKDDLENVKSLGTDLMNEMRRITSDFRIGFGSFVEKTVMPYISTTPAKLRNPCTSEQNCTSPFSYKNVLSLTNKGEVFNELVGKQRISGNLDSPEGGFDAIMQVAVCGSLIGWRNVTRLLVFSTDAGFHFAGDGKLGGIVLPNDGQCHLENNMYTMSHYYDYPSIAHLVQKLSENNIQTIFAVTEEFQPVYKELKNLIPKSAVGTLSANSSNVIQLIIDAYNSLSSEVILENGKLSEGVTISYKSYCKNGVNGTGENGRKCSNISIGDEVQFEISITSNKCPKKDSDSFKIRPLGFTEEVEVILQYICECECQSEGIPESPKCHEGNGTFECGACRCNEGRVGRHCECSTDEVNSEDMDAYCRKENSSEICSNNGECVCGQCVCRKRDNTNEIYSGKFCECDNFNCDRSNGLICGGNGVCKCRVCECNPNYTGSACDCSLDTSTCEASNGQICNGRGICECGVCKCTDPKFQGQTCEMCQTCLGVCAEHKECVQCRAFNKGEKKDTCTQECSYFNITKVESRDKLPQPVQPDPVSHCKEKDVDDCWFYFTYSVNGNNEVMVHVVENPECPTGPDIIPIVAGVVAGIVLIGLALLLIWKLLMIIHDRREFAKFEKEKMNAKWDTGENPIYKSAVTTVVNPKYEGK
Sequence of Integrin alpha-5/beta-1 (P08648 42-894 limits assumed): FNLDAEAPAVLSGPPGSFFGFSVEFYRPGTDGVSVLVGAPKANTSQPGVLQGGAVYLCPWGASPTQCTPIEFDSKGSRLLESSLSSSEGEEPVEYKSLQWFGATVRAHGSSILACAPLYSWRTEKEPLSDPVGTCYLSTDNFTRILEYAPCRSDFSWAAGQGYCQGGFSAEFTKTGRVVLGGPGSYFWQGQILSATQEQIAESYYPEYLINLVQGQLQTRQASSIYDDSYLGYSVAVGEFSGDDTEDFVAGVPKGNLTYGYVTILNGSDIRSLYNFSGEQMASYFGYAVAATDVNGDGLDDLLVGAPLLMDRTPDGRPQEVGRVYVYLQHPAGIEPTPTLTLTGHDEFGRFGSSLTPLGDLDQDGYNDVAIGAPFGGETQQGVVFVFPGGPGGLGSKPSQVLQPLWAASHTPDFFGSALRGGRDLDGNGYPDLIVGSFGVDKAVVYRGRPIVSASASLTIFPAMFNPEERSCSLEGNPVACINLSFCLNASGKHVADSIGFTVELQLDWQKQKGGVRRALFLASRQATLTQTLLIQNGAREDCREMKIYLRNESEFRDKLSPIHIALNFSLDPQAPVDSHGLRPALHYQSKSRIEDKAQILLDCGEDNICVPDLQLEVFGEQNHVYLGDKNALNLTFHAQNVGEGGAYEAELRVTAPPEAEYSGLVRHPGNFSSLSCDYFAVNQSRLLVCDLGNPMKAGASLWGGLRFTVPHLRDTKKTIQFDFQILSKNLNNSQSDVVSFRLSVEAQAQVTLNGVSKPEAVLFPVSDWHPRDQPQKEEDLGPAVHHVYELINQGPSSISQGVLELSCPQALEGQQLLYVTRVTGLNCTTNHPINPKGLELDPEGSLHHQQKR
Sequence of Integrin alpha-5/beta-1 (P08648 895-1049 limits assumed): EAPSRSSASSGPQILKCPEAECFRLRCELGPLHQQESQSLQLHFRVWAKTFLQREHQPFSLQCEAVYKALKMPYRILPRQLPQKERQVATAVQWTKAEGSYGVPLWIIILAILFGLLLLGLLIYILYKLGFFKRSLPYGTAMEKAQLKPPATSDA

Integrin alpha-V/beta-3 = Integrin alpha-V/beta-3 (Homo sapiens, UniProt P05106+P06756); assay: Inhibition of human umbilical vein endothelial cells (HUVEC) attachment to vitronectin (VN); type: functional, cell-based
Sequence of Integrin alpha-V/beta-3 (P05106 27-788 limits assumed): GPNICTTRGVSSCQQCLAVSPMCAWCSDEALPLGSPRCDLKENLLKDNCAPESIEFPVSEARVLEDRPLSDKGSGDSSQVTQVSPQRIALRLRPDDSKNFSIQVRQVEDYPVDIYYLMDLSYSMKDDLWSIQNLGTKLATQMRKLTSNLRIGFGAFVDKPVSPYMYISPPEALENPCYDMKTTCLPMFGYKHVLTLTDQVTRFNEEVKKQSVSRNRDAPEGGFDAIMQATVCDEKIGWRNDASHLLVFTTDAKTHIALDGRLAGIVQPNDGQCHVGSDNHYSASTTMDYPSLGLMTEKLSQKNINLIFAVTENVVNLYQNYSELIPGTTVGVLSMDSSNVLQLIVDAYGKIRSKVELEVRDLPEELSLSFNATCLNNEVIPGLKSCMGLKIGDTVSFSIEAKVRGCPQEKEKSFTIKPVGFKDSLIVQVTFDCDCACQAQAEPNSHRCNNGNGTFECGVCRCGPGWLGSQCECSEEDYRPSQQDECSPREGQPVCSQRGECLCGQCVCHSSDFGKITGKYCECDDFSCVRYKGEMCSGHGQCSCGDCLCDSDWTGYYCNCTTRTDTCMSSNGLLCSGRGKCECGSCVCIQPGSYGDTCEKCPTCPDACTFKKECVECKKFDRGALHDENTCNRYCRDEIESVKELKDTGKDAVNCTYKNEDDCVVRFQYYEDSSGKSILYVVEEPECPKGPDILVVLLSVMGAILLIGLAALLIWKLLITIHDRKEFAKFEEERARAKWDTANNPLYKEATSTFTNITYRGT
Sequence of Integrin alpha-V/beta-3 (P06756 31-889 limits assumed): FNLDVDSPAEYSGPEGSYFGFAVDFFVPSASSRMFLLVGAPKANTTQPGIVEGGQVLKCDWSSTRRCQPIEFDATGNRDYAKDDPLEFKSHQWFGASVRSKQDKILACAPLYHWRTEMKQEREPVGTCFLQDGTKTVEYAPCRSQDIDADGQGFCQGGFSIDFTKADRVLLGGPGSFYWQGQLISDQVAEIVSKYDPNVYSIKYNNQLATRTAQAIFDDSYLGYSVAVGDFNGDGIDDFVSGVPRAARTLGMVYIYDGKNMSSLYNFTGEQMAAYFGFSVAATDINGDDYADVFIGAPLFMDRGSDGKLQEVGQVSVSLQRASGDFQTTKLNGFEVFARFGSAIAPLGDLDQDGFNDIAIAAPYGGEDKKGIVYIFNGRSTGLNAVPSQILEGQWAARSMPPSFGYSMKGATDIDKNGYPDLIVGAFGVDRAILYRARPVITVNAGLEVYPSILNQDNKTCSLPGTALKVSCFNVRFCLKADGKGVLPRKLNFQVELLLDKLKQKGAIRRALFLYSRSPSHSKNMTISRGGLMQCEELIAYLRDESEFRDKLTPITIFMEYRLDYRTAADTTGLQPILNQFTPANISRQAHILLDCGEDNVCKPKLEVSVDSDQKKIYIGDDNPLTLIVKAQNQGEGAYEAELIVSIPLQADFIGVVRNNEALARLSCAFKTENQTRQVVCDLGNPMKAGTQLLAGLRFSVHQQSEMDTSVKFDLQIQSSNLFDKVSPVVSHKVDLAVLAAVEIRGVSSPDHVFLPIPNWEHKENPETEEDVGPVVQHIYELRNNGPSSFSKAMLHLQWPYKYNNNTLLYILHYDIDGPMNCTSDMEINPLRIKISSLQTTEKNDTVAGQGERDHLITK
Sequence of Integrin alpha-V/beta-3 (P06756 891-1048 limits assumed): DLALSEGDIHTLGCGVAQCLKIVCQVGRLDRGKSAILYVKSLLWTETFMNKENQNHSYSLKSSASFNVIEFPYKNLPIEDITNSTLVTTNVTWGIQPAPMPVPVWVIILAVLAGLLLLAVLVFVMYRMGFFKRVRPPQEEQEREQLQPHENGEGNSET

Homo sapiens [7] = assay: Inhibition of ADP induced platelet aggregation after administration of 10 ug/kg by gastric lavage; type: functional; in short: as §1
Canis familiaris [8] = assay: Compound was tested for inhibition of extent of ADP-induced platelet aggregation between 1 and 15 min at 30 ug/Kg intravenous bolus in dogs; type: functional; conditions: Canis lupus familiaris

Structure (SMILES) | Kd [1] [nM] | ED50 [2] [nM] | IC50 (Homo sapiens [3]) [nM] | inhibition in vivo at 0.01 mg/kg (Homo sapiens [4]) [%] | inhibition in vivo at 100 mg/kg (Canis familiaris [5]) [%] | IC50 [6] [nM] | IC50 (Integrin alpha-5/beta-1) [nM] | IC50 (Integrin alpha-V/beta-3) [nM] | inhibition in vivo at 0.01 mg/kg (Homo sapiens [7]) [%] | inhibition in vivo at 0.03 mg/kg (Canis familiaris [8]) [%]
CCCCS(=O)(=O)N[C@@H](CNC(=O)c1cc2n(n1)CCN(CCC1CCNCC1)C2=O)C(=O)O | 1.8 | 0.12 | 9 |  |  |  |  |  |  | 
O=C(O)CCNC(=O)c1cc2n(n1)CCCN(CCC1CCNCC1)C2=O | 680 | 46 | 470 |  |  |  |  |  |  | 
O=C(O)CCNC(=O)c1cc2n(n1)CCN(CCC1CCNCC1)C2=O | 590 | 72 | 250 |  |  |  |  |  |  | 
CCCCS(=O)(=O)N[C@@H](CNC(=O)c1cc2n(n1)CCCN(CCC1CCNCC1)C2=O)C(=O)O | 1.4 | 0.12 |  | 76 |  |  |  |  |  | 
Cc1ccc(S(=O)(=O)N[C@@H](CNC(=O)c2cc3n(n2)CCCN(CCC2CCNCC2)C3=O)C(=O)O)cc1 | 1.1 | 0.08 | 8 |  | > 85 | > 300000 | > 300000 | > 300000 | > 65 | 
C[C@H](CC(=O)O)NC(=O)CN1CCC[C@@H](CCC2CCNCC2)C1=O | 600 | 5 |  |  |  |  |  |  |  | > 90
